# CHRM4 agonist: agonists of human muscarinic M4 receptor (CHRM4) | P08173 | CHO-K1 hM4/Gqi5, Fluo-8 calcium fluorescence; vehicle 0%, full acetylcholine response 100% | activation, % at 3 µM | 0.14% of 360,000 active | AID 624127;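 active = activation above the run mean over all test wells plus 3 SD, cut at about 32% in these data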;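 note: peak over basal fluorescence ratio per well then scaled between controls; 0% = DMSO wells and 100% = acetylcholine at EC100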
# Target sequence (P08173 whole entry, looked up): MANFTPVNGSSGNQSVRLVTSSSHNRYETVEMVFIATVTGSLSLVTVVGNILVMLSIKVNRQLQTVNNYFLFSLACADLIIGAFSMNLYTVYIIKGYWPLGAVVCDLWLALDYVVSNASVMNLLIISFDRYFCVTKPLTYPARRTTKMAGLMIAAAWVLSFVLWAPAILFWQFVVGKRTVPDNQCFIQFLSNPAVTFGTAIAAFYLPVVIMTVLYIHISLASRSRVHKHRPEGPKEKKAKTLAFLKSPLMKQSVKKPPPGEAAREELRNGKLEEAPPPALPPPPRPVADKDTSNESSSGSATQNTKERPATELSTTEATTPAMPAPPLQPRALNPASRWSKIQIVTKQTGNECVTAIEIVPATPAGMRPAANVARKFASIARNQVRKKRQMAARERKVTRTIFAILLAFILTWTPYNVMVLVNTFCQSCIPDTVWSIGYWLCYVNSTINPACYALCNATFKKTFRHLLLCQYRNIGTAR
# CHRM5 agonist: CHRM5 agonism in calcium assay. CHO-K1 hM5 cells, Fluo-8 calcium fluorescence; 0% DMSO wells, 100% maximal acetylcholine response. AID 624037. activation, % at 3 µM. 0.19% of 360,000 active. P08912;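 active = activation above the run's mean over test compounds plus 3 SD, cut at about 23% in these data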;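 note: signal is peak over basal fluorescence ratio across the kinetic read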
# CHRM5 antagonist: antagonists of human muscarinic M5 receptor (CHRM5); 0.59% of 360,000 active; AID 624040; CHO-hM5 cells, Fluo-8 calcium fluorescence, ACh EC80; inhibition, % at 3 µM; P08912;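 active = inhibition above a per-plate cutoff, the mean of that plate's test compounds plus 3 SD, cut at about 27% in these data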;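 note: 0% = acetylcholine EC80 with DMSO and 100% = DMSO without agonist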
# CHRM4 antagonist: blocks acetylcholine activation of human M4 receptor; P08173; inhibition, % at 3 µM; 0.73% of 360,000 active; AID 624125; CHO-hM4 cells, ACh EC80, Fluo-8 calcium fluorescence;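 active = inhibition above its plate's cutoff, the mean inhibition of sample wells plus 3 SD, cut at about 27% in these data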;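 note: 0% = acetylcholine EC80 with DMSO and 100% = DMSO without agonist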
# M4 PAM: potentiates acetylcholine response at human M4 receptor; 0.4% of 360,000 active; CHO-K1 hM4/Gqi5, Fluo-8 calcium fluorescence, ACh EC20; 0% = ACh EC20, 100% = maximal ACh; P08173; activation, % at 3 µM;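 active = activation above its plate's cutoff, the mean activation of sample wells plus 3 SD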
# CHRM5 PAM: positive allosteric modulators of human muscarinic M5 receptor; activation, % at 3 µM; CHO-K1 hM5, Fluo-8 calcium, ACh EC20 PAM; 0% = ACh EC20, 100% = ACh EC100; 0.3% of 360,000 active; AID 624038; P08912;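 active = activation above the run cutoff, the mean activation of all test compounds plus 3 SD, cut at about 18% in these data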
#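 System – CHO-K1 hM5 cells · Compound – 3 µM, single dose · Incubation – compound preincubation 140 s before EC20 acetylcholine addition · Technique – Fluo-8 calcium fluorescence · Measure – Max/basal fluorescence ratio as % of EC20–EC100 ACh window · Benchmarks – low control EC20 acetylcholine (0%), high control EC100 acetylcholine (100%) · Replication – singlicate, one well per test compound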
# * hit, by the source's call. The list is not random: actives were taken first. Their share in the collection is about 1.9%.
SMILES,CHRM4 agonist,CHRM5 agonist,CHRM5 antagonist,CHRM4 antagonist,M4 PAM,CHRM5 PAM
COc1ccc(NCc2nnc(SCC(=O)c3ccc(OC)cc3)n2C)cc1,3.7,-2.0,33.2*,-13.6,1.3,36.2*
COc1ccc(C(=O)Nc2c3c(nn2-c2ccc(Cl)cc2)CS(=O)(=O)C3)cc1,0.9,4.8,-82.5,-5.8,-3.6,25.5*
CC(=O)c1ccc(N2CCC(c3cc(-c4ccc(Cl)cc4)n[nH]3)CC2)c([N+](=O)[O-])c1,4.2,0.8,13.8,28.7*,-15.8,-9.8
c1ccc(CNc2ncnc3sccc23)cc1,14.0,4.8,39.8*,2.9,-3.5,-13.6
COc1ccc(-c2ccc3c(c2)S(=O)(=O)c2cccc(C(=O)N4CCN(C5CCCCC5)CC4)c2C3=O)cc1OC,23.1,5.8,34.1*,9.1,-8.4,-31.8
Cc1cc(C(F)F)n2nc(C(=O)Nc3cc(C)on3)nc2n1,1.2,-1.0,-11.3,4.2,27.8*,5.3
C[C@H](CO)N1C[C@H](C)[C@@H](CN(C)Cc2ccc(-c3ccccc3)cc2)OCc2cnnn2CCCC1=O,5.6,0.8,0.7,-16.2,4.0,-2.2
Cc1c(C(=O)OCC(C)(C)CN(C)C)oc2ccccc12,1.2,-12.8,-2.7,-3.3,-6.1,0.1
NC(=O)c1nsc(C(=O)N(c2ccc3c(c2)OCO3)C(C(=O)NCC2CCCO2)c2ccc(F)cc2)c1N (stereo unspecified),15.1,0.9,22.2,20.1,23.5*,18.8*
CCOC(=O)C(NC(=O)c1ccc(OC)cc1)(OCC1(CC)COC1)C(F)(F)F (stereo unspecified),0.2,-2.2,-11.7,-6.8,17.9*,10.9
Cc1cc2c(c(=O)n1Cc1ccco1)C(c1cccnc1)C(C#N)=C(N)O2 (stereo unspecified),0.1,3.6,0.9,12.5,29.9*,-5.8
Cc1ccc(NC(=O)N2CCC(NC(=O)C(C)(C)C)CC2)cc1,0.3,-4.7,-0.4,-6.1,8.9,42.5*
CCCCCCSc1cccc(-c2nc3ccc(C)cn3c2NCc2ccccc2)c1,5.4,-1.5,13.6,14.4,-8.7,-2.6
COc1cc(CSc2nnnn2-c2ccc(C)cc2)cc(OC)c1OC,12.9,2.1,30.8*,17.1,-8.1,-18.7
CN(C)CCN(Cc1ccccc1)C(c1cc2ccccc2o1)c1nnnn1C(C)(C)C (stereo unspecified),6.1,-0.7,2.9,-4.6,-0.2,-3.1
CCOC(=O)[C@]12CCC=C1N(CCC1=CCCCC1)C(=O)[C@H](CC(=O)N1CCN(C(=O)c3ccco3)CC1)C2,1.1,0.8,-1.9,-10.6,15.2,1.9
CS(=O)(=O)c1ccc(Cl)c(C(=O)OCC(=O)NC2CCCCCCC2)c1,4.3,2.1,-7.8,-8.0,-3.4,2.0
O=C(c1ccncc1)c1ccc(Br)cc1,-0.1,1.7,-7.1,9.5,35.2*,-0.4
CC(C)(C)C(=O)Nc1cc2c3c(c1)CCC(=O)N3CCC2,1.1,-2.2,-14.8,-10.0,3.1,7.2
CCOC(=O)C1CCN(C(=O)Cn2c(=O)c3cccn3c3cccnc32)CC1,2.5,-3.5,14.2,-1.2,-0.2,-5.1
Cc1cc([N+](=O)[O-])nn1CCC(=O)Nc1nccs1,3.4,4.7,-33.6,-8.1,19.4,18.3*
Cc1nc2nc(-c3ccccc3)cn2nc1C,1.1,1.5,-9.2,-17.0,18.4*,-0.5
CCCCn1nc(C(=O)Nc2ccc(-n3cnnn3)cc2)c2ccccc2c1=O,10.8,3.8,13.9,4.8,-2.6,-12.3
Cc1ccc(C)c(N2CCN(C(=O)c3cn(C)c4ccc(S(=O)(=O)N(C)C)cc4c3=O)CC2)c1,0.7,-3.2,13.4,95.1*,-14.7,-19.3
COc1ccccc1C(C[N+](=O)[O-])c1c(N)n(C)c(=O)n(C)c1=O (stereo unspecified),0.2,-2.5,7.2,-0.8,-5.2,-0.3
SMILES,CHRM4 agonist,CHRM5 agonist,CHRM5 antagonist,CHRM4 antagonist,M4 PAM,CHRM5 PAM
COc1cc(CCCN2C(N)=NC[C@H]2Cc2ccc(O)cc2)cc(OC)c1OC,0.3,-1.9,-6.7,-9.2,14.3,18.1*
Nc1nc2ccc(Cl)cc2cc1C(=O)NCCc1c[nH]c2ccccc12,20.1,8.5,26.1,28.3*,-13.9,-23.6
CCOc1ccccc1CNS(=O)(=O)c1ccc(-c2cnc(C3CC3)o2)cc1,19.0,3.2,27.6*,28.2*,-10.9,-16.1
CCCCOC(=O)C1=C(C)NC(=O)NC1c1ccc(OC)cc1 (stereo unspecified),0.6,-1.8,-8.6,-6.5,1.1,18.1*
COc1ccc(NC(=O)CSc2nnnn2C)cc1,5.5,-0.4,9.5,0.9,0.5,-0.2
CC#C[C@@H](CC)c1ccc2ccn(C)c2c1,-0.3,-5.4,27.1*,5.8,1.3,-4.9
CCOC(=O)c1cnc2c(C)cc(Cl)cc2c1NCCCN1CCOCC1,1.9,-2.0,1.0,-9.8,-2.0,1.7
Cc1ccc(N2C(=O)c3ccccc3NC2c2ccccc2O)cc1 (stereo unspecified),0.6,-7.8,17.2,44.9*,-17.2,-8.3
O=C(O)c1ccccc1/C=N/NC(=S)NCc1ccccc1,3.1,3.3,32.3*,4.8,-2.9,34.5*
O=C(c1cccc(Oc2ccc([N+](=O)[O-])cc2Cl)c1)N1CCOCC1,1.2,-2.5,26.9*,3.4,-4.3,-12.1
C=CC(=O)N=c1sc2ccccc2n1-c1ccccc1,3.1,-2.1,-3.6,-5.7,-7.3,-12.2
CCN(CC)CCOC(=O)C1(c2ccccc2)CCOCC1,0.0,-10.7,-4.6,1.8,-0.4,-17.5
COc1cccc(-c2c(C(=O)N/N=C/c3cccs3)nnn2-c2nonc2N)c1,8.2,30.6*,-4.4,-8.9,2.9,-3.8
O=C1c2cccc3c(N4CCCCC4)ccc(c23)C(=O)N1c1ccccn1,2.3,3.4,3.3,-2.2,3.4,-3.5
c1ccc(CC2CCN(c3ncnc4sccc34)CC2)cc1,11.9,-0.9,37.9*,20.4,-22.6,-31.5
O=C(COc1ccc([N+](=O)[O-])cc1)NNC(=O)Nc1cccc(F)c1,1.3,-0.3,29.2*,6.9,-5.8,-10.9
COc1ccc(CN2C(=O)CSCC2(C)C(=O)NCc2ccccc2)cc1OC (stereo unspecified),5.1,2.4,-1.6,-6.7,6.9,-2.1
N=C(N)c1ccc(O)cc1,1.5,0.2,-2.1,-8.8,27.6*,0.8
CCc1c(-c2ccccc2)ncn1Cc1cccc(-c2ccccc2)c1,8.6,1.4,27.2*,3.6,-8.0,-15.5
